One data set has as its system Enterococcus faecalis. The data set can be described thus: Antibacterial activity against Enterococcus faecalis NCTC 12697 after 16 hrs by microdilution method. In kind it is functional. As to conditions: NCTC 12697, 16 h. The method in brief:
(§1)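 Broth microdilution in cation-adjusted Mueller-Hinton broth (20 mg/l Ca2+, 10 mg/L Mg2+), inoculum 5×10^5 CFU/mL. Compounds from DMSO stocks, final DMSO <1%, tested over 0.12–128 µg/ml. Incubated 37 °C and read visually after 16 h. MIC is the lowest concentration with no visible growth, determined at least twice and converted to µmol/L.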
For orientation: Dilution methods test growth across graded concentrations, often in twofold steps.

Another data set has as its system Bacillus subtilis. Briefly: Antibacterial activity against Bacillus subtilis NCTC 10400 after 16 hrs by microdilution method. In kind it is functional. Conditions: NCTC 10400, 16 h. The method in brief: as §1
The subject of data set [1] is Staphylococcus aureus. Briefly: Antibacterial activity against methicillin-sensitive Staphylococcus aureus NCTC 12981 after 16 hrs by microdilution method. As to conditions: NCTC 12981, 16 h. In kind it is functional. The method in brief:
as §1

Data set [2] concerns Staphylococcus aureus. The data set can be described thus: Antibacterial activity against methicillin-resistant Staphylococcus aureus NCTC 13373 after 16 hrs by microdilution method. The data set is classed as functional. As to conditions: NCTC 13373, 16 h. The method in brief:
(§2)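 Broth microdilution in cation-adjusted Mueller-Hinton broth (20 mg/l Ca2+, 10 mg/L Mg2+), inoculum 5×10^5 CFU/mL. Compounds in DMSO, solvent under 1% in well, tested over 0.12-128 µg/ml. […] Each determined at least twice; values converted to µmol/L.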

For data set [3], the system named is Staphylococcus aureus. Briefly: Antibacterial activity against Norfloxacin-resistant Staphylococcus aureus 1199B over-expressing NorA after 16 hrs by microdilution method. The data set is classed as functional. The method in brief: as §2
The subject of data set [4] is Staphylococcus aureus. Briefly: Antibacterial activity against erythromycin-resistant Staphylococcus aureus RN4220 after 16 hrs by microdilution method. As to conditions: RN4220, 16 h. The data set is classed as functional. In a few lines: as §2
Data set [5] concerns Staphylococcus aureus. Briefly: Antibacterial activity against Staphylococcus aureus EMRSA-15 after 16 hrs by microdilution method. In kind it is functional. Conditions: EMRSA-15, 16 h. The method in brief:
as §1

The subject of data set [6] is Staphylococcus aureus. Briefly: Antibacterial activity against tetracycline/methicillin-resistant Staphylococcus aureus XU212 after 16 hrs by microdilution method. In kind it is functional. As to conditions: XU212, 16 h. In a few lines:
as §2

Another data set has as its system Escherichia coli. The data set can be described thus: Antibacterial activity against Escherichia coli NCTC 12241 after 16 hrs by microdilution method. In kind it is functional. As to conditions: NCTC 12241, 16 h. The method in brief:
as §1

The target of data set [7] is T1, Albumin (Homo sapiens, UniProt P02768). Briefly: Binding affinity to human serum albumin at 303K by Van't Hoff plot method. In kind it is ADME. As to conditions: isolated protein. In a few lines: (§3)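 Fatty acid-free HSA held at 5 × 10^-7 M in 30 mM PBS pH 7.38, titrated with compound DMSO stock at 0.5–8 molar equivalents (final DMSO ≤2%). Equilibrated 20 min after each addition. Fluorescence excitation 280 nm, emission 300–450 nm, PBS background subtracted. Quenching recorded at 293, 303 and 310 K and analysed by Stern-Volmer, molar ratio and van't Hoff treatment.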
T1 sequence (P02768 whole entry): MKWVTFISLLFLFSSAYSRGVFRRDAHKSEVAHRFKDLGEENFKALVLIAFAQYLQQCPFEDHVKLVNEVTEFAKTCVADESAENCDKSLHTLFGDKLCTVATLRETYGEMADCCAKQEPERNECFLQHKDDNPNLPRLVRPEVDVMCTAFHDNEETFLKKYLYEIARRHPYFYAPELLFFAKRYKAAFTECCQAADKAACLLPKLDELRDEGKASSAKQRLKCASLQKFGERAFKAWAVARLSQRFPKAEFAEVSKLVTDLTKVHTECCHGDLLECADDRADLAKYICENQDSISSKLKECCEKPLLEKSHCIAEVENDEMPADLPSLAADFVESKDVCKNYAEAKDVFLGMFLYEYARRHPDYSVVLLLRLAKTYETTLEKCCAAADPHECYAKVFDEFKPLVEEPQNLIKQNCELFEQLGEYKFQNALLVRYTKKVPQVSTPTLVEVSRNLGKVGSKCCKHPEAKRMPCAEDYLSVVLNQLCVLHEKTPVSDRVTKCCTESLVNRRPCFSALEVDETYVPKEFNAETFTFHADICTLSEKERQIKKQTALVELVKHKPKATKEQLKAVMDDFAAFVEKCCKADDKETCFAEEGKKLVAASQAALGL

Data set [8] has as its target T1, Albumin. Briefly: Binding affinity to human serum albumin at 310K by Van't Hoff plot method. As to conditions: isolated protein. In kind it is ADME. The method in brief:
as §3

Data set [9] deals with T1, Albumin. Briefly: Binding affinity to human serum albumin at 293K by Van't Hoff plot method. The data set is classed as ADME. As to conditions: isolated protein. In a few lines:
as §3

Data set [10] in a line: Cytotoxicity against human MRC5 cells. The data set is classed as cell-based.
In data set [11] the target is T1, Albumin. The data set can be described thus: Binding affinity to human serum albumin at 293K by Stern-Volmer plot method. The data set is classed as ADME. As to conditions: isolated protein. The method in brief:
as §3

Data set [12] deals with T1, Albumin. Briefly: Binding affinity to human serum albumin at 303K by Stern-Volmer plot method. The data set is classed as ADME. Conditions: isolated protein. The method in brief: as §3
Data set [13] concerns the target T1, Albumin. Briefly: Binding affinity to human serum albumin at 310K by Stern-Volmer plot method. In kind it is ADME. Conditions: isolated protein. The method in brief:
as §3

Data set [14] deals with T1, Albumin. The data set can be described thus: Binding affinity to human serum albumin at 293K by fluorescence spectroscopic method. The data set is classed as ADME. As to conditions: isolated protein. The method in brief: as §3
For data set [15], the target named is T1, Albumin. The data set can be described thus: Binding affinity to human serum albumin at 303K by fluorescence spectroscopic method. In kind it is ADME. As to conditions: isolated protein. The method in brief:
as §3

In data set [16] the target is T1, Albumin. Briefly: Binding affinity to human serum albumin at 310K by fluorescence spectroscopic method. The data set is classed as ADME. Conditions: isolated protein. The method in brief: as §3
Data set [17] concerns the target T1, Albumin. The data set can be described thus: Binding affinity to human serum albumin assessed as Gibbs free energy change at 293K by Van't Hoff plot method. The data set is classed as ADME. Conditions: isolated protein. The method in brief: as §3
Data set [18] addresses T1, Albumin. The data set can be described thus: Binding affinity to human serum albumin assessed as Gibbs free energy change at 303K by Van't Hoff plot method. In kind it is ADME. As to conditions: isolated protein. In a few lines:
as §3

Data set [19] deals with T1, Albumin. The data set can be described thus: Binding affinity to human serum albumin assessed as Gibbs free energy change at 310K by Van't Hoff plot method. As to conditions: isolated protein. The data set is classed as ADME. In a few lines: as §3
In data set [20] the target is T1, Albumin. Briefly: Binding affinity to human serum albumin assessed as change in enthalpy at 293K by Van't Hoff plot method. The data set is classed as ADME. As to conditions: isolated protein. The method in brief: as §3
Data set [21] deals with T1, Albumin. The data set can be described thus: Binding affinity to human serum albumin assessed as change in entropy at 293K by Van't Hoff plot method. As to conditions: isolated protein. The data set is classed as ADME. The method in brief:
as §3

Data set [22] can be described thus: Acidity constant, pKa of the compound at 5 x 10^-5 M by UV/Vis spectrophotometric titration method. The data set is classed as physicochemical. In a few lines: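 Spectrophotometric titration at 20 ± 0.5 °C of a 5 × 10^-5 M working solution (ethanol, then 10 mM phosphate buffer pH 10.44, I = 0.1 M NaCl). Acidified stepwise with H3PO4 to pH ~4, with pH monitored continuously. UV/Vis spectra 210–600 nm against blank. pKa2 taken from the slope of the linearized absorbance equation. Three sets; mean ± 95% CI.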

Data set [23] can be described thus: Octanol/phosphate buffer distribution co-efficient, log D of the compound at 7.4 by shake-flask method. The data set is classed as physicochemical. Conditions: pH 7.4. The method in brief:
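Shake-flask partition between octanol and 10 mM phosphate buffer pH 7.4. Compound stock 5.0 × 10^-3 M in buffer-saturated octanol. Aqueous concentration measured spectrophotometrically against a calibration curve; octanol concentration taken by difference. Three octanol/buffer volume ratios; mean ± 95% CI.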

In data set [24] the test system is Staphylococcus aureus. Briefly: Potency index, ratio of norfloxacin MIC to test compound MIC for Norfloxacin-resistant Staphylococcus aureus 1199B over-expressing NorA. The data set is classed as functional.

From ChEMBL document CHEMBL4138171, “Design, synthesis and biological evaluation of novel aryldiketo acids with enhanced antibacterial activity against multidrug resistant bacterial strains” (Eur J Med Chem, 2018) come the findings set out here.

Usually MIC stands for the lowest concentration that inhibits growth of the organism. Broadly, the IC90 is the concentration at which the effect reaches the 90% level. Read a low IC90 as an effect from little substance. Broadly, the pKa is the negative logarithm of the acid dissociation constant. A low value points to a group that gives up its proton readily. One may read the logD as lipophilicity at a set pH, counting ionised and neutral species.

The structures appear in SMILES notation.

For the molecule `CN1CCN(c2ccc(C(=O)/C=C(\O)C(=O)O)cc2)CC1`, the MIC with Enterococcus faecalis, in the data set on Bacillus subtilis, against Staphylococcus aureus [1], in the data set with Staphylococcus aureus [2], with Staphylococcus aureus [3] and in the data set on Staphylococcus aureus [4] was > 128 µg/mL in each case. Also, the MIC against Staphylococcus aureus [5], in the data set with Staphylococcus aureus [6] and in the data set on Escherichia coli was > 128 µg/mL throughout.

As for `O=C(O)/C(O)=C/C(=O)c1cc(C2CCCCC2)ccc1C1CCCCC1`, the results for the lnK at Albumin [7], at Albumin [8] and on Albumin [9] were 14.29 M⁻¹, 14.21 M⁻¹ and 14.36 M⁻¹, respectively. Further, the MIC in the data set on Enterococcus faecalis came out at 6 µM; against Bacillus subtilis, 125 µM; with Staphylococcus aureus [1] it was 11 µM; in the data set with Staphylococcus aureus [2], 11 µM; with Staphylococcus aureus [3], 11 µM; in the data set with Staphylococcus aureus [4], 11 µM. The MIC is 22 µM in the data set on Staphylococcus aureus [5], 11 µM in the data set with Staphylococcus aureus [6] and > 128 µg/mL in the data set with Escherichia coli. Moreover, the 90% effect level in data set [10] (IC90) was put at 30 µM. Besides, the KSV on Albumin [11] came to 1.72 ×10⁶ /M; on Albumin [12] it was 1.6 ×10⁶ /M; at Albumin [13], 1.48 ×10⁶ /M. For the same molecule, the Ka was 1.06 ×10⁶ /M at Albumin [11], 1.02 ×10⁶ /M on Albumin [12] and 0.95 ×10⁶ /M on Albumin [13]. The Kq amounted to 2.42 ×10¹⁴ /M/s at Albumin [11], 2.26 ×10¹⁴ /M/s at Albumin [12] and 2.09 ×10¹⁴ /M/s at Albumin [13]. For the same molecule, the figures for the logKb on Albumin [14], at Albumin [15] and on Albumin [16] were 7.02, 6.84 and 6.75, respectively. For the same molecule, the values for the deltaG on Albumin [17], at Albumin [18] and on Albumin [19] were -8.36 kcal/mol, -8.6 kcal/mol and -8.75 kcal/mol, respectively. Moreover, on Albumin [20], the deltaH was -1.59 kcal/mol. For the same molecule, the deltaS at Albumin [21] was 96.76 J/mol/K. In [22], this molecule registered a pKa at 50 µM of 7.56. In [23], this molecule registered a log distribution coefficient (logD) of 2.6.

Turning to `Cc1cc(C(=O)/C=C(\O)C(=O)O)cc(C)c1O`, the MIC with Enterococcus faecalis, against Bacillus subtilis, in the data set with Staphylococcus aureus [1], against Staphylococcus aureus [2], in the data set with Staphylococcus aureus [3] and in the data set with Staphylococcus aureus [4] was > 128 µg/mL in each case. Moreover, the MIC against Staphylococcus aureus [5], with Staphylococcus aureus [6] and in the data set with Escherichia coli was > 128 µg/mL in each case.

With `CN(C)c1ccc(C(=O)/C=C(\O)C(=O)O)cc1`, the MIC in the data set with Enterococcus faecalis, in the data set on Bacillus subtilis, with Staphylococcus aureus [1], against Staphylococcus aureus [2], in the data set with Staphylococcus aureus [3] and against Staphylococcus aureus [4] was > 128 µg/mL each time. The MIC in the data set with Staphylococcus aureus [5], with Staphylococcus aureus [6] and in the data set with Escherichia coli was > 128 µg/mL in each case.

`CC(C)c1cc(C(C)C)c(C(=O)/C=C(\O)C(=O)O)c(C(C)C)c1`: the MIC was > 128 µg/mL against Enterococcus faecalis; 25 µM in the data set with Bacillus subtilis; 13 µM in the data set on Staphylococcus aureus [1]; > 128 µg/mL in the data set with Staphylococcus aureus [2]; 25 µM against Staphylococcus aureus [3]; 50 µM with Staphylococcus aureus [4]. The MIC against Staphylococcus aureus [5] was 25 µM; against Staphylococcus aureus [6], 50 µM; with Escherichia coli, > 128 µg/mL. In data set [10], this molecule returned an IC90 of 90 µM.

Turning to `CCc1cc(CC)c(C(=O)/C=C(\O)C(=O)O)c(CC)c1`, the MIC was 116 µM against Staphylococcus aureus [3]; 232 µM in the data set on Staphylococcus aureus [4]; 232 µM against Staphylococcus aureus [5]; 232 µM in the data set on Staphylococcus aureus [6]; > 128 µg/mL against Escherichia coli. Also, the Ratio with Staphylococcus aureus [24] came out at 10.
